Data on 18 compounds can be found in ChEMBL document CHEMBL4052653, “Discovery of Novel and Potent Stearoyl Coenzyme A Desaturase 1 (SCD1) Inhibitors as Anticancer Agents” (Bioorg Med Chem, 2017).

In one data set the test system is HCT-116. Briefly: Growth inhibition of human HCT116 cells after 72 hrs by CellTiter-Glo luminescence assay. It is filed as functional. The settings on record: HCT-116, 72 h. A digest of the protocol:
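HCT116 cells seeded at 9 × 10^2 cells/well and cultured 24 h. Compounds diluted in growth medium to final concentrations and added. Proliferation read by CellTiter-Glo luminescence after 72 h.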
For orientation: ATP-based viability assays read luminescence as a measure of living cells.

Data set [1] addresses T1, Stearoyl-CoA desaturase (Homo sapiens, UniProt O00767).
T1 sequence (O00767 whole entry): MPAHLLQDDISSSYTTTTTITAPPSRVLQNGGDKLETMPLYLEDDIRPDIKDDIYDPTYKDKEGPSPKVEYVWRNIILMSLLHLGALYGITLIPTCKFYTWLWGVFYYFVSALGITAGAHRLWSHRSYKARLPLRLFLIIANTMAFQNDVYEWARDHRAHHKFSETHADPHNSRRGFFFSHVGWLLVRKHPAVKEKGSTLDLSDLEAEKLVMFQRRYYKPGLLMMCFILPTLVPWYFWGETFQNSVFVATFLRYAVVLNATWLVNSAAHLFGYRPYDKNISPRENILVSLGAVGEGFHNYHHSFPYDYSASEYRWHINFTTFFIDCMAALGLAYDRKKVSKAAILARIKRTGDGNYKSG
As to the kind of experiment: Displacement of (5-(6-(10H-spiro(1-benzofuran-3,30-pyrrolidin)-10-yl)pyridazin-3-yl)-1,2,4-oxadiazol-3-yl)[3H2]methanol from SCD1 in human liver microsomes after 120 mins TopCount liquid scintillation counting method. In a few lines: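 Human SCD1 liver microsomes incubated 120 min with 3.0 nM [3H]-ligand and test compound over a range of concentrations. Bound ligand collected on PEI-pretreated GF/B filters, washed five times, counted by scintillation. Controls: DMSO (100%) and 10 µM unlabeled reference ligand (0%). IC50 from a three-parameter logistic fit.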
In general terms: Liver microsomes are a subcellular fraction often used to study metabolism.

Data set [2] is described as follows: Stability in mouse liver microsomes. The format is ADME, microsome. The settings on record: read-out: Stability.
Data set [3] is described as follows: Stability in human liver microsomes. The format is ADME, microsome. The following applies: read-out: Stability.
Data set [4] in a line: Total clearance in mouse at 0.1 mg/kg, iv or 1 mg/kg, po administered as cassette dose. The format is ADME, organism-based. The following applies: in vivo. In a few lines: (§1)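 Mouse cassette-dosing PK: 0.1 mg/kg iv and 1 mg/kg po. Total clearance given in […]. AUC (ng·h/mL) and MRT (h) taken after the oral dose.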
Data set [5] in a line: AUC in po dosed mouse administered as cassette dose. The format is ADME, organism-based. The following applies: in vivo. In a few lines:
as §1

The nature of data set [6]: Mean residence time in po dosed mouse administered as cassette dose. The settings on record: in vivo. The format is ADME, organism-based. In a few lines: as §1
Data set [7] can be described thus: Fraction unbound in mouse plasma. The format is ADME, cell-free.
The test system of data set [8] is Mus musculus. Briefly: Toxicity in athymic BALB/cA Jc1-nu/nu mouse at 1 mg/kg, po bid administered for 28 days. The settings on record: in vivo, 672 h. It is filed as organism-based.
A further data set relates to 786-0. As to the kind of experiment: Antitumor activity against human 786-O cells xenografted in athymic BALB/cA Jc1-nu/nu mouse assessed as tumor growth inhibition at 1 mg/kg, po bid administered for 28 days measured twice per week. It is filed as functional. In a few lines:
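Female BALB/c nu/nu mice, 7 weeks old, inoculated subcutaneously in the flank with 3.0 × 10^6 786-O cells (1:1 with Matrigel). Randomized at mean tumor volume of about 130 mm3, n = 8/group. Dosed orally at 1 mg/kg bid, or with 0.5% methylcellulose vehicle, for 28 days at 10 mL/kg. Calipers used twice weekly, volume = W²×L/2. T/C taken at Day 28; Student's t-test.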
For orientation: A xenograft is tissue or cells of one species grown in another, often human tumour cells in immunodeficient mice.

Data set [9] has as its system Mus musculus. Briefly: In-vivo inhibition of SCD1 in athymic nude mouse xenografted with human HCT116 cells assessed as decrease in desaturation index of phosphatidylcholine at 0.3 to 30 mg/kg, po bid measured after 16 hrs by LC/MS analysis. The format is functional, organism-based. In a few lines:
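Nude mice bearing HCT116 xenografts of about 200 mm3, randomized. Oral dosing at 0.3, 3 and 30 mg/kg bid in 0.5% methylcellulose. Tumors collected 16 h after two doses and homogenized in isopropanol. Lipids analyzed by LC/Orbitrap MS. DI taken as the ratio PC C36:3/PC C36:0. Statistics by Williams' test.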

A short description of data set [10]: Mean residence time in mouse at 1 mg/kg, po administered as cassette dose. The format is ADME, organism-based. The settings on record: in vivo. A digest of the protocol: as §1
Data set [11] concerns the target T1, Stearoyl-CoA desaturase. Briefly: Inhibition of SCD1 (unknown origin).
Data set [12] has as its system Mus musculus. As to the kind of experiment: AUC in mouse at 1 mg/kg, po administered as cassette dose. It is filed as ADME, organism-based. The following applies: in vivo. In a few lines:
as §1

The source made the active and inactive calls. The rule behind the calls is not given here.

In the data set with HCT-116, `N#CC1(c2cccc(Cl)c2)CCN(c2ccc(-c3nc(CO)no3)nn2)CC1` returned a 50% growth inhibitory concentration (GI50) of 0.2 µM. The compound also had an IC50 on Stearoyl-CoA desaturase [1] of 0.015 µM.

For `N#CC1(c2ccccc2)CCN(c2ccc(-c3nc(CO)no3)nn2)CC1`, in the data set on HCT-116, the concentration for 50% growth inhibition (GI50) was determined as 0.53 µM. The compound further came in with a concentration for half-maximal inhibition (IC50) on Stearoyl-CoA desaturase [1] of 0.19 µM.

Regarding `CC(C)(C)c1ccc(C2(C#N)CCN(c3ccc(-c4nc(CO)no4)nn3)CC2)cc1`, the microsomal CLint in [2] amounted to 119 µL/min/mg. For the same compound, the 50% growth inhibitory concentration (GI50) in the data set on HCT-116 turned out to be 0.037 µM. This compound also showed an IC50 on Stearoyl-CoA desaturase [1] of 0.021 µM.

With `OCc1noc(-c2ccc(N3CCC(c4ccccc4)(C(F)(F)F)CC3)nn2)n1`, growth in the data set on HCT-116 was halved (GI50) at 0.039 µM. The IC50 at Stearoyl-CoA desaturase [1] came out at 0.038 µM.

For `N#CC1(c2ccc(S(F)(F)(F)(F)F)cc2)CCN(c2ccc(-c3nc(CO)no3)nn2)CC1`, the microsomal CLint in [3] amounted to 7 µL/min/mg; in data set [2], 24 µL/min/mg. Besides, the 50% growth inhibitory concentration (GI50) with HCT-116 was found to be 0.0084 µM. This compound displayed a 50% inhibitory concentration (IC50) on Stearoyl-CoA desaturase [1] of 0.0095 µM.

For the compound `N#CC1(c2ccc(OC(F)(F)F)cc2)CCN(c2ccc(-c3nc(CO)no3)nn2)CC1`, the microsomal CLint in [2] was 35 µL/min/mg. In addition, halving of growth in the data set on HCT-116 (GI50) required 0.032 µM. This compound had a 50% inhibitory concentration (IC50) on Stearoyl-CoA desaturase [1] of 0.011 µM.

As for `OCc1nnc(-c2ccc(N3CCC(c4ccc(C(F)(F)F)cc4)(C(F)(F)F)CC3)nn2)s1`, in data set [2], the microsomal CLint is 1 µL/min/mg. Moreover, the clearance in [4] was 15.9 mL/min/kg. The compound further came in with an area under the curve (AUC) in data set [5] of 1190 ng·h/mL. Moreover, the mean residence time (MRT) in [6] worked out at 4.1 h. The compound further yielded a GI50 with HCT-116 of 0.0011 µM. In addition, the fraction unbound in data set [7] was 0.03. On Stearoyl-CoA desaturase [1], this compound had an IC50 of 0.0025 µM.

`OCc1nnc(-c2ccc(N3CCC(c4ccc(C(F)(F)F)cc4)(C(F)(F)F)CC3)nn2)o1`: the microsomal CLint in [3] stood at 14 µL/min/mg; in [2] it was 33 µL/min/mg. This compound gave a clearance in data set [4] of 5.17 mL/min/kg. In addition, in the data set on Mus musculus [8], the Activity result is recorded as “Non-Toxic”. Besides, the T/C with 786-0 stood at 32.8%. In addition, the AUC in [5] stood at 3760 ng·h/mL. The compound also showed an MRT in [6] of 4.2 h. In the data set with HCT-116, this compound registered a concentration for 50% growth inhibition (GI50) of 0.0027 µM. Further, the fraction unbound in data set [7] turned out to be 0.07. For the same compound, the inhibition entry with Mus musculus [9] was “Active”. This compound also gave a half-maximal inhibitory concentration (IC50) on Stearoyl-CoA desaturase [1] of 0.0047 µM.

In turn, `COC1(c2ccccc2)CCN(c2ccc(-c3nc(CO)no3)nn2)CC1` showed a GI50 in the data set on HCT-116 of 0.41 µM. This compound came in with a 50% inhibitory concentration (IC50) at Stearoyl-CoA desaturase [1] of 0.11 µM.

The compound `OCc1noc(-c2ccc(N3CCC(O)(c4ccccc4)CC3)nn2)n1` yielded a GI50 in the data set on HCT-116 above 1 µM. Besides, the 50% inhibitory concentration (IC50) on Stearoyl-CoA desaturase [1] is 0.13 µM.

In the case of `N#CC1(c2ccc([N+](=O)[O-])cc2)CCN(c2ccc(-c3nc(CO)no3)nn2)CC1`, the microsomal CLint came out at 6 µL/min/mg in data set [3] and 11 µL/min/mg in data set [2]. For the same compound, in the data set on HCT-116, halving of growth (GI50) required 0.17 µM. The half-inhibitory concentration (IC50) on Stearoyl-CoA desaturase [1] came to 0.1 µM.

As to `N#CC1(c2ccc(Cl)cc2)CCN(c2ccc(-c3nc(CO)no3)nn2)CC1`, the microsomal CLint in data set [2] worked out at 39 µL/min/mg. Moreover, the GI50 in the data set with HCT-116 was 0.11 µM. Also, at Stearoyl-CoA desaturase [1], the half-maximal inhibitory concentration (IC50) worked out at 0.02 µM.

On to `NC1(c2ccccc2)CCN(c2ccc(-c3nc(CO)no3)nn2)CC1`, for which the 50% growth inhibitory concentration (GI50) in the data set with HCT-116 came out at 0.53 µM. For the same compound, the IC50 at Stearoyl-CoA desaturase [1] is 0.22 µM.

With `OCc1noc(-c2ccc(N3CCC4(COc5ccccc54)C3)nn2)n1` (stereo unspecified), in data set [10], the mean residence time (MRT) stood at 2.3 h. 0.0046 µM corresponded to half-maximal inhibition on Stearoyl-CoA desaturase [11] (IC50). Moreover, in the data set with Mus musculus [12], the AUC is 299 ng·h/mL.

As to `OCc1nsc(-c2ccc(N3CCC(c4ccc(C(F)(F)F)cc4)(C(F)(F)F)CC3)nn2)n1`, the microsomal CLint in data set [3] is 10 µL/min/mg. The clearance in [4] is 8.23 mL/min/kg. The compound also returned an area under the curve (AUC) in data set [5] of 1820 ng·h/mL. Further, the mean residence time (MRT) in data set [6] came to 4.2 h. Besides, the GI50 with HCT-116 is 0.0013 µM. The compound also came in with a fraction unbound in data set [7] of 0.01. At Stearoyl-CoA desaturase [1], this compound showed a concentration for half-maximal inhibition (IC50) of 0.0012 µM.

For the compound `N#CC1(c2ccc(C(F)(F)F)cc2)CCN(c2ccc(-c3nc(CO)no3)nn2)CC1`, the microsomal CLint came out at 2 µL/min/mg in [3] and 33 µL/min/mg in data set [2]. The same compound gave a GI50 in the data set on HCT-116 of 0.039 µM. This compound had an IC50 on Stearoyl-CoA desaturase [1] of 0.027 µM.

In the data set with HCT-116, `N#CC1(c2ccccc2Cl)CCN(c2ccc(-c3nc(CO)no3)nn2)CC1` registered a concentration for 50% growth inhibition (GI50) of 0.24 µM. The IC50 on Stearoyl-CoA desaturase [1] amounted to 0.08 µM.

As to `OCc1noc(-c2ccc(N3CCC(c4ccc(C(F)(F)F)cc4)(C(F)(F)F)CC3)nn2)n1`, the microsomal CLint came out at 20 µL/min/mg in [3] and 19 µL/min/mg in data set [2]. In addition, the clearance in data set [4] is 15.4 mL/min/kg. In data set [5], this compound yielded an AUC of 432 ng·h/mL. This compound had an MRT in [6] of 3.2 h. This compound also registered a GI50 in the data set on HCT-116 of 0.0013 µM. The compound also returned a free fraction (fraction unbound) in data set [7] of 0.05. This compound also gave a half-maximal inhibitory concentration (IC50) at Stearoyl-CoA desaturase [1] of 0.0023 µM.

Usually GI50 stands for the concentration that inhibits growth by half. The low end stands for more potent growth inhibition, the high end for less potent growth inhibition. Broadly, the IC50 is the concentration that inhibits the measured activity by half. The term AUC denotes concentration integrated over time. A low value points to less exposure. Usually MRT stands for a mean duration of stay, worked out from the concentration-time curve. The term fraction unbound denotes the share of the substance not bound to proteins or other matrix. Read a low fraction unbound as little free substance. By T/C is commonly meant the ratio of treated to control.
